Experimental data from ChEMBL document CHEMBL3259780, “3-Substituted-N-(4-hydroxynaphthalen-1-yl)arylsulfonamides as a novel class of selective Mcl-1 inhibitors: structure-based design, synthesis, SAR, and biological evaluation” (J Med Chem, 2014).
Activity calls are given as the source filed them. The calls are words filed in the database; no cut-off is given here.

How the values were obtained:
[1] = target: T1, Induced myeloid leukemia cell differentiation protein Mcl-1 (Homo sapiens, UniProt Q07820); assay: Binding affinity to His-tagged MCL1 (171 to 327) (unknown origin) expressed in Escherichia coli BL21(DE3) assessed as inhibition of MCL1-N-terminal biotin-labeled BIM BH3 peptide interaction after 30 mins by surface plasmon resonance analysis
T1 sequence (Q07820 whole entry): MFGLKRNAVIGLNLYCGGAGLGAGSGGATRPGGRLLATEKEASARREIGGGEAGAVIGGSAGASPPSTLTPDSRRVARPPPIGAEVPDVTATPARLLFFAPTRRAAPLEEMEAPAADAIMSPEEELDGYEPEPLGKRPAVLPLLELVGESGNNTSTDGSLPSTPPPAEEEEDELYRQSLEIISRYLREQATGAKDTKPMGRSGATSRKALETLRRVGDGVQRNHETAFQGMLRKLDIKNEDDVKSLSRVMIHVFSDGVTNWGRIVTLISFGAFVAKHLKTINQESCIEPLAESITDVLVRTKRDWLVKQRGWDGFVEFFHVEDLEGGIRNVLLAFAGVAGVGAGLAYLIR

[2] = target: T1, Induced myeloid leukemia cell differentiation protein Mcl-1; assay: Displacement of Flu-BID/FAM-BID from His-tagged MCL1 (171 to 327) (unknown origin) expressed in Escherichia coli BL21(DE3) after 3 hrs by fluorescence polarization assay
HL-60 [3] = assay: Cytotoxicity against human HL60 cells assessed as intracellular ATP level after 3 days by CellTiterGlo assay; assay type: functional, cell-based
In short: (§1)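 Cells in RPMI 1640 with 10% FBS, plated at 0.5 × 10^6 cells/well and exposed to a range of compound concentrations for 3 days. Viability is read as intracellular ATP by CellTiter-Glo luminescence. Growth is expressed as percent of DMSO-treated cells, and IC50 is obtained by nonlinear regression.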

MV4-11 = assay: Cytotoxicity against human MV4-11 cells assessed as intracellular ATP level after 3 days by CellTiterGlo assay; assay type: functional, cell-based; in short: as §1
K562 = assay: Cytotoxicity against human K562 cells assessed as intracellular ATP level after 3 days by CellTiterGlo assay; assay type: functional, cell-based; in short: as §1
HL-60 [4] = assay: Induction of apoptosis in human HL60 cells after 20 hrs by annexin V-FITC and propidium iodide staining-based flow cytometric analysis; assay type: functional, cell-based
In short: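 HL-60 cells at 0.5 × 10^6 cells/well were exposed to compounds at several concentrations for 20 h, then washed in PBS and stained with annexin-V FITC plus PI. Flow cytometry was run within 1 h. Annexin+/PI− counts as early apoptosis and double positive as late. Some runs included a 1 h pretreatment with 100 μM Z-VAD-FMK.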

Bcl-2-like protein 1 = Bcl-2-like protein 1 (Homo sapiens, UniProt Q07817); assay: Displacement of Flu-BID/FAM-BID from His-tagged BCLX-L (1 to 209) (unknown origin) expressed in Escherichia coli BL21(DE3) after 3 hrs by fluorescence polarization assay
Sequence of Bcl-2-like protein 1 (Q07817 whole entry): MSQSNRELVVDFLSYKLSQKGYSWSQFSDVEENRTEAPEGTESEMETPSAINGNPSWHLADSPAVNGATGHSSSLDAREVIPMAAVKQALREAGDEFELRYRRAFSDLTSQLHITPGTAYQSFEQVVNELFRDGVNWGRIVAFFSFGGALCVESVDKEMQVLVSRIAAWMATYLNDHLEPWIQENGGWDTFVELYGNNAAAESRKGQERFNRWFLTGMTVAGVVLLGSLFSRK

Homo sapiens = species: Homo sapiens; assay: Selectivity ratio of Ki for His-tagged BCL2 (1 to 202) (unknown origin) to Ki for His-tagged MCL1 (171 to 327) (unknown origin)
In short: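 Buffer 100 mM potassium phosphate pH 7.5 with bovine gamma globulin, azide and 0.01% Triton X-100; 3 h at room temperature. IC50 fitted, then converted to Ki.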

[5] = target: T2, Apoptosis regulator Bcl-2 (Homo sapiens, UniProt P10415); assay: Displacement of Flu-BID/FAM-BID from His-tagged BCL2 (1 to 202) (unknown origin) expressed in Escherichia coli BL21(DE3) after 3 hrs by fluorescence polarization assay
T2 sequence (P10415 whole entry): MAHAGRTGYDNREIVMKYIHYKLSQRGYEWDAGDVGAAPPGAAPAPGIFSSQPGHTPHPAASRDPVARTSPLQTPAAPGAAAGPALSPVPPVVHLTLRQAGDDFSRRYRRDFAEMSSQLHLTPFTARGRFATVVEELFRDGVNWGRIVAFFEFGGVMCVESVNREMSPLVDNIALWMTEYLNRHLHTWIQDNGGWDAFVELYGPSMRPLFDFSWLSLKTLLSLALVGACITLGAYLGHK

[6] = target: T2, Apoptosis regulator Bcl-2; assay: Inhibition of BCL2 (unknown origin) overexpressed in E-mu-myc transgenic mouse lymphoma cells assessed as induction of cell death after 15 to 18 hrs by flow cytometric analysis; assay type: cell-based
In short: (§2)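 Eμ-myc transgenic mouse lymphoma cells retrovirally transduced to overexpress Mcl-1 or Bcl-2, seeded at 0.5 × 10^6 cells/well. Cells were treated at varying concentrations for 15–18 h and stained with violet LIVE/DEAD fixable dead-cell dye. Percent stained (dead) cells was measured by flow cytometry. Means ± SEM from 3–7 independent experiments.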

[7] = target: T1, Induced myeloid leukemia cell differentiation protein Mcl-1; assay: Inhibition of MCL1 (unknown origin) overexpressed in E-mu-myc transgenic mouse lymphoma cells assessed as induction of cell death at 0.1 to 10 uM after 15 to 18 hrs by flow cytometric analysis; assay type: cell-based; in short: as §2
[8] = target: T2, Apoptosis regulator Bcl-2; settings: lymphoma, 0.1 to 10 uM
[9] = target: Induced myeloid leukemia cell differentiation protein Mcl-1 homolog (Mus musculus) (UniProt P97287); assay: Inhibition of MCL1 in wild-type MEF assessed as induction of BAX/BAK-dependent cell death after 15 hrs by propidium iodide staining-based flow cytometric analysis
Sequence of Induced myeloid leukemia cell differentiation protein Mcl-1 homolog (Mus musculus) (P97287 whole entry): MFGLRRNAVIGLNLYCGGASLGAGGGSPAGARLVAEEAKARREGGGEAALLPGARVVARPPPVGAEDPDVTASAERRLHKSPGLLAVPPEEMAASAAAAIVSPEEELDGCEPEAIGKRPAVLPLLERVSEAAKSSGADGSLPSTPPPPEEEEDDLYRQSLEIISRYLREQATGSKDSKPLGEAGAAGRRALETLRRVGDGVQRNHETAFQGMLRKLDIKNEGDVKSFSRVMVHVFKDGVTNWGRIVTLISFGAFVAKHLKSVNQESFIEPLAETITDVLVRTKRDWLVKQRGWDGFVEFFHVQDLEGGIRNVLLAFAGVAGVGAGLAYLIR
In short: (§3)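 Wild-type and Bax/Bak double-knockout MEFs were grown in DMEM with 10% FBS, seeded at 0.5 × 10^6 cells/well and allowed to adhere. Cells were exposed to increasing concentrations for 15 h, harvested, washed in PBS and stained with 0.025 mg/mL propidium iodide. PI-positive percentage was measured by flow cytometry. Mean ± SEM, with unpaired t test.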

[10] = target: Induced myeloid leukemia cell differentiation protein Mcl-1 homolog (Mus musculus) (UniProt P97287); assay: Inhibition of MCL1 in BAX/BAK double knock out MEF assessed as induction of cell death at 16 uM after 15 hrs by propidium iodide staining-based flow cytometric analysis relative to control; in short: as §3
[11] = target: Induced myeloid leukemia cell differentiation protein Mcl-1 homolog (Mus musculus) (UniProt P97287); assay: Inhibition of MCL1 in wild-type MEF assessed as induction of BAX/BAK-dependent cell death at 16 uM after 15 hrs by propidium iodide staining-based flow cytometric analysis relative to control
In short: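 Wild-type and Bax/Bak double-knockout MEFs grown in DMEM with 10% FBS, seeded at 0.5 × 10^6 cells/well and left to adhere. Exposed 15 h to compound, harvested, PBS-washed, stained with 0.025 mg/mL propidium iodide. PI-positive percentage by flow cytometry; significance by unpaired t test.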

HL-60 [12] = assay: Induction of apoptosis in human HL60 cells assessed as caspase-3 activation after 20 hrs by DEVD-AFC-based fluorometric assay; assay type: functional, cell-based
In short: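 HL-60 cells were seeded at 0.5 × 10^6 cells/well and exposed to graded compound concentrations for 20 h. Caspase-3 activity was measured by fluorometric kit assay with DEVD-AFC substrate. Results are expressed as fold change over DMSO-treated cells.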

HL-60 [13] = assay: Induction of apoptosis in human HL60 cells assessed as caspase-3 activation at 2.5 uM […] by DEVD-AFC-based fluorometric assay; assay type: functional, cell-based
[14] = target: T1, Induced myeloid leukemia cell differentiation protein Mcl-1; assay: Inhibition of FITC-labeled MCL1 (unknown origin) after 5 mins by fluorescence polarization assay

Compound	IC50 [1]	Ki [2]	further results
NC(=O)CSc1cc(NS(=O)(=O)c2ccc(Br)cc2)c2ccccc2c1O	3.87 µM		
O=C(O)CSc1cc(NS(=O)(=O)Cc2ccc(Cl)cc2)c2ccccc2c1O	9.59 µM		
O=C(O)CSc1cc(NS(=O)(=O)c2ccc(-c3ccc(F)cc3F)cc2)c2ccccc2c1O	0.92 µM	0.24 µM	
O=S(=O)(Nc1cc(SCc2nnn[nH]2)c(O)c2ccccc12)c1ccc(Oc2ccccc2)cc1		0.21 µM	Activity (HL-60 [3]): Dose-dependent effect; Activity (MV4-11): Dose-dependent effect; Activity (K562): Dose-dependent effect; Activity (HL-60 [4]): Dose-dependent effect
O=C(O)CSc1cc(NC(=O)c2ccc(Br)cc2)c2ccccc2c1O	45.1 µM		
CC(C)(C)c1ccc(S(=O)(=O)Nc2cc(SCC(=O)O)c(O)c3ccccc23)cc1	8.73 µM		
COc1c(I)cc(C=O)c2ccccc12			Ki (Bcl-2-like protein 1): > 15 µM; Ratio Ki (Homo sapiens): 16
O=C(O)CSc1cc(NS(=O)(=O)c2ccc(-c3ccccc3)cc2)c2ccccc2c1O	2.03 µM		Ki [5]: 8.82 µM; Ki (Bcl-2-like protein 1): 8.05 µM; Activity (HL-60 [3]): Dose-dependent effect; Activity (MV4-11): Dose-dependent effect; Activity (K562): Dose-dependent effect
O=C(O)CSc1cc(NS(=O)(=O)c2cccc(-c3ccccc3)c2)c2ccccc2c1O	2.31 µM		Ki [5]: 7.85 µM; Ki (Bcl-2-like protein 1): 15.1 µM; Activity (HL-60 [3]): Dose-dependent effect; Activity (MV4-11): Dose-dependent effect; Activity (K562): Dose-dependent effect
CS(=O)(=O)Nc1cc(SCC(=O)O)c(O)c2ccccc12	> 100 µM	74.9 µM	
O=C(O)CCSc1cc(NS(=O)(=O)c2ccc3ccccc3c2)c2ccccc2c1O	5.03 µM		
O=C(O)CSc1cc(NC(=O)Cc2ccccc2)c2ccccc2c1O	63.8 µM	59.4 µM	
O=C(O)CSc1cc(NS(=O)(=O)c2ccc(F)cc2)c2ccccc2c1O	5.01 µM		
CCCCSc1cc(NS(=O)(=O)c2ccc(Br)cc2)c2ccccc2c1O		> 27 µM	
O=C(O)CSc1cc(NS(=O)(=O)c2ccc(Oc3ccc(F)cc3)cc2)c2ccccc2c1O	0.9 µM	0.29 µM	
O=C(O)CSc1cc(NS(=O)(=O)c2ccccc2Br)c2ccccc2c1O	6.18 µM		
O=S(=O)(Nc1cc(CCCCO)c(O)c2ccccc12)c1ccc(Br)cc1	19.7 µM		
O=C(O)CSc1cc(NS(=O)(=O)c2ccc(Br)cc2)ccc1O	> 100 µM	283 µM	
COC(=O)CSc1cc(NS(=O)(=O)c2ccc(Br)cc2)c2ccccc2c1OC	> 100 µM	> 27 µM	inhibition [6]: inactive; Activity (HL-60 [3]): Dose-dependent effect; IC50 (HL-60 [3]; HL-60, 72 h): > 50 µM; Activity (MV4-11): Dose-dependent effect; IC50 (MV4-11; MV4-11, 72 h): > 50 µM; Activity (K562): Dose-dependent effect; IC50 (K562; K562, 72 h): > 50 µM
COc1c(SCC(=O)O)cc(NS(=O)(=O)c2ccc(-c3ccccc3)cc2)c2ccccc12	> 100 µM	20 µM	
O=S(=O)(Nc1ccc(O)c2ccccc12)c1ccccc1		> 27 µM	
O=C(O)CSc1cc(NS(=O)(=O)c2ccccc2)c2ccccc2c1O	12.6 µM		

Compound	IC50 [1]	Ki [2]	further results
O=C(O)CSc1cc(NS(=O)(=O)c2ccc(Br)cc2)c2ccccc2c1O	2.4 µM		Ki [5]: 23.8 µM; Ki (Bcl-2-like protein 1): 33 µM; Activity (HL-60 [3]): Dose-dependent effect; Activity (MV4-11): Dose-dependent effect; Activity (K562): Dose-dependent effect
O=C(O)CSc1cc(NS(=O)(=O)c2ccccc2-c2ccccc2)c2ccccc2c1O	9.9 µM		Ki [5]: 23.8 µM; Ki (Bcl-2-like protein 1): 48.2 µM
O=S(=O)(Nc1cc(CCCO)c(O)c2ccccc12)c1ccc(Br)cc1	11 µM	3.79 µM	
O=C(O)CSc1cc(NS(=O)(=O)c2cc3ccccc3s2)c2ccccc2c1O	7.5 µM		
CC1(C)CCC(c2ccc(Cl)cc2)=C(CN2CCN(c3ccc(C(=O)NS(=O)(=O)c4ccc(N[C@H](CCN5CCOCC5)CSc5ccccc5)c(S(=O)(=O)C(F)(F)F)c4)cc3)CC2)C1			inhibition [7]: inactive; inhibition [8]: Active
O=C(O)CSc1cc(NS(=O)(=O)c2ccc(Oc3ccccc3)cc2)c2ccccc2c1O			Ki [5]: 7.56 µM; Ki (Bcl-2-like protein 1): 10.6 µM; inhibition [9]: Dose-dependent effect; inhibition [10]: 23%; inhibition [11]: 61%; inhibition [6]: inactive; Activity (HL-60 [3]): Dose-dependent effect; Activity (MV4-11): Dose-dependent effect; Activity (K562): Dose-dependent effect; Activity (HL-60 [4]): Dose-dependent effect; Activity (HL-60 [12]): Dose-dependent effect; Activity (HL-60 [13]): Active
COc1c(CCCCO)cc(NS(=O)(=O)c2ccc(Br)cc2)c2ccccc12	> 100 µM	> 27 µM	
O=C(O)CSc1cc(NS(=O)(=O)c2cccc(Br)c2)c2ccccc2c1O	9.68 µM		
O=S(=O)(Nc1cc(SCc2nnn[nH]2)c(O)c2ccccc12)c1ccc(Br)cc1	1.5 µM	1.01 µM	Activity (HL-60 [3]): Dose-dependent effect; Activity (MV4-11): Dose-dependent effect; Activity (K562): Dose-dependent effect
O=C(O)CSc1cc(CNS(=O)(=O)c2ccccc2)c2ccccc2c1O	30.2 µM	64.8 µM	
COC(=O)CSc1cc(NS(=O)(=O)c2ccc(Br)cc2)c2ccccc2c1O	14.9 µM		Activity (HL-60 [3]): Dose-dependent effect; Activity (MV4-11): Dose-dependent effect; Activity (K562): Dose-dependent effect
COc1ccc(S(=O)(=O)Nc2cc(SCC(=O)O)c(O)c3ccccc23)cc1	7.17 µM	9.31 µM	
O=C(O)CCSc1cc(NS(=O)(=O)c2cccc3ccccc23)c2ccccc2c1O	64.9 µM	> 27 µM	
CC(C)c1ccc(S(=O)(=O)Nc2cc(SCC(=O)O)c(O)c3ccccc23)cc1	4 µM		
CC(=O)Oc1c(SCC(=O)O)cc(NS(=O)(=O)c2ccc(Br)cc2)c2ccccc12	26.8 µM	34 µM	
O=C(O)CSc1cc(NS(=O)(=O)N2CCN(c3ccccc3)CC2)c2ccccc2c1O	16.2 µM	2.22 µM	
COc1c(SCC(=O)O)cc(NS(=O)(=O)c2cccc(-c3ccccc3)c2)c2ccccc12	58.4 µM	24.2 µM	
COc1c(SCC(N)=O)cc(NS(=O)(=O)c2ccc(Br)cc2)c2ccccc12	> 100 µM	> 27 µM	
O=C(O)CSc1cc(NS(=O)(=O)c2ccc(Cl)cc2)c2ccccc2c1O	2.7 µM		
Cc1cs/c(=N\C2CCCCC2)n1/N=C/c1ccc(O)c(O)c1O			IC50 [14]: 4.72 µM; IC50 (Bcl-2-like protein 1): > 50 µM
O=C(O)CSc1cc(NS(=O)(=O)c2ccc(-c3ccc(Cl)cc3)cc2)c2ccccc2c1O	0.88 µM		Ki [5]: 6.11 µM; inhibition [6]: inactive; Activity (HL-60 [3]): Dose-dependent effect; Activity (MV4-11): Dose-dependent effect; Activity (K562): Dose-dependent effect
CCc1ccc(S(=O)(=O)Nc2cc(SCC(=O)O)c(O)c3ccccc23)cc1	8.68 µM		
